Drawing on ChEMBL document CHEMBL1146496, “Expanding the strategies in natural product studies of marine-derived fungi: a chemical investigation of penicillium obtained from deep water sediment” (J Nat Prod, 2004), this text covers IC50 and Activity for five compounds.

One data set concerns MDA-MB-435. Nature of the data set: Cytotoxicity against human MDA-MB-435 after 48 hrs by SRB assay. It is filed as functional, cell-based. The conditions noted are these: MDA-MB-435, 48 h. An outline of the steps:
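MDA-MB-435 cells plated and left to attach and grow 24 h, then exposed to compound or ethanol vehicle for 48 h. Cells fixed with 10% trichloroacetic acid, stained with 0.4% sulforhodamine B, absorbance read at 560 nm. Full dose–response in triplicate; IC50 (50% proliferation inhibition) taken from the linear portion of the log-dose–response curve.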
A general note: The SRB assay estimates cell density from bound dye.

A short description of data set [1]: Cytotoxicity against human H116 cells assessed as zone units at 6.8 mg/mL by disk diffusion soft agar colony formation assay. It is filed as functional. The essentials: (§1)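 Soft agar colony formation with disk diffusion. Sample dissolved in 250 µL DMSO; a 15 µL aliquot at the stated concentration is spotted on a cellulose disk laid on agar containing the cells. After incubation, the zone of colony inhibition is measured in zone units (200 zu = 6 mm). Activity is defined as ≥300 zu.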
In general terms: Agar diffusion results depend on both activity and mobility in agar.

The nature of data set [2]: Cytotoxicity against mouse CFU-GM cells assessed as zone units at 6.8 mg/mL by disk diffusion soft agar colony formation assay. It is filed as cell-based. An outline of the steps:
as §1

In data set [3] the test system is MC-38. Nature of the data set: Cytotoxicity against mouse C38 cells assessed as zone units at 6.8 mg/mL by disk diffusion soft agar colony formation assay. It is filed as functional. An outline of the steps: as §1
A short description of data set [4]: Cytotoxicity against human H125 cells assessed as zone units at 6.8 mg/mL by disk diffusion soft agar colony formation assay. It is filed as functional. An outline of the steps:
as §1

In data set [5] the test system is L1210. Nature of the data set: Cytotoxicity against mouse L1210 cells assessed as zone units at 6.8 mg/mL by disk diffusion soft agar colony formation assay. It is filed as functional. The essentials: as §1
A short description of data set [6]: Cytotoxicity against human H125 cells assessed as zone units at 8.0 mg/mL by disk diffusion soft agar colony formation assay. It is filed as functional. An outline of the steps: as §1
Data set [7] has as its system L1210. The data set can be described thus: Cytotoxicity against mouse L1210 cells assessed as zone units at 8.0 mg/mL by disk diffusion soft agar colony formation assay. It is filed as functional. An outline of the steps: as §1
Data set [8] is described as follows: Cytotoxicity against human H116 cells assessed as zone units at 8.0 mg/mL by disk diffusion soft agar colony formation assay. It is filed as functional. The essentials: as §1
A short description of data set [9]: Cytotoxicity against mouse CFU-GM cells assessed as zone units at 8.0 mg/mL by disk diffusion soft agar colony formation assay. It is filed as cell-based. The essentials: as §1
Data set [10] concerns MC-38. The data set can be described thus: Cytotoxicity against mouse C38 cells assessed as zone units at 8.0 mg/mL by disk diffusion soft agar colony formation assay. It is filed as functional. The essentials: as §1
For data set [11], the system named is CCRF-CEM. Nature of the data set: Cytotoxicity against human CEM cells assessed as zone units at 4.0 mg/mL by disk diffusion soft agar colony formation assay. It is filed as functional. An outline of the steps:
as §1

Data set [12] can be described thus: Cytotoxicity against human H116 cells assessed as zone units at 4.0 mg/mL by disk diffusion soft agar colony formation assay. It is filed as functional. The essentials: as §1
The test system of data set [13] is MC-38. The data set can be described thus: Cytotoxicity against mouse C38 cells assessed as zone units at 4.0 mg/mL by disk diffusion soft agar colony formation assay. It is filed as functional. The essentials:
as §1

Data set [14] in a line: Cytotoxicity against human H125 cells assessed as zone units at 4.0 mg/mL by disk diffusion soft agar colony formation assay. It is filed as functional. An outline of the steps:
as §1

In data set [15] the test system is L1210. Nature of the data set: Cytotoxicity against mouse L1210 cells assessed as zone units at 4.0 mg/mL by disk diffusion soft agar colony formation assay. It is filed as functional. The essentials:
as §1

Data set [16] is described as follows: Cytotoxicity against mouse CFU-GM cells assessed as zone units at 4.0 mg/mL by disk diffusion soft agar colony formation assay. It is filed as cell-based. The essentials:
as §1

Data set [17] concerns L1210. The data set can be described thus: Cytotoxicity against mouse L1210 cells assessed as zone units at 6.0 mg/mL by disk diffusion soft agar colony formation assay. It is filed as functional. An outline of the steps:
as §1

Data set [18] in a line: Cytotoxicity against mouse CFU-GM cells assessed as zone units at 6.0 mg/mL by disk diffusion soft agar colony formation assay. It is filed as cell-based. The essentials: as §1
Data set [19] in a line: Cytotoxicity against human H116 cells assessed as zone units at 6.0 mg/mL by disk diffusion soft agar colony formation assay. It is filed as functional. The essentials:
as §1

Data set [20] is described as follows: Cytotoxicity against human H125 cells assessed as zone units at 6.0 mg/mL by disk diffusion soft agar colony formation assay. It is filed as functional. An outline of the steps: as §1
The test system of data set [21] is MC-38. Nature of the data set: Cytotoxicity against mouse C38 cells assessed as zone units at 6.0 mg/mL by disk diffusion soft agar colony formation assay. It is filed as functional. The essentials: as §1
A short description of data set [22]: Cytotoxicity against human H125 cells assessed as zone units at 11.6 mg/mL by disk diffusion soft agar colony formation assay. It is filed as functional. An outline of the steps:
as §1

Data set [23] relates to MC-38. Nature of the data set: Cytotoxicity against mouse C38 cells assessed as zone units at 11.6 mg/mL by disk diffusion soft agar colony formation assay. It is filed as functional. An outline of the steps:
as §1

A short description of data set [24]: Cytotoxicity against mouse CFU-GM cells assessed as zone units at 11.6 mg/mL by disk diffusion soft agar colony formation assay. It is filed as cell-based. The essentials:
as §1

Data set [25] can be described thus: Cytotoxicity against human H116 cells assessed as zone units at 11.6 mg/mL by disk diffusion soft agar colony formation assay. It is filed as functional. The essentials:
as §1

Data set [26] relates to L1210. The data set can be described thus: Cytotoxicity against mouse L1210 cells assessed as zone units at 11.6 mg/mL by disk diffusion soft agar colony formation assay. It is filed as functional. The essentials: as §1
For data set [27], the system named is CCRF-CEM. The data set can be described thus: Cytotoxicity against human CEM cells assessed as zone units at 11.6 mg/mL by disk diffusion soft agar colony formation assay. It is filed as functional. An outline of the steps: as §1

Values after ≈ are worked out from the molar mass of the structure shown.

As for `COC1=CC(=O)[C@]2(C)O[C@@]23C[C@@H](C)O[C@@]13O`, the IC50 (as a rule, the concentration needed to halve the response being measured) with MDA-MB-435 is > 10 µg/mL. Besides, the Activity in data set [1] is listed as 0 Zone units; in data set [2], 0 Zone units; in the data set with MC-38 [3] it was 200 Zone units; in data set [4], 0 Zone units; with L1210 [5], 50 Zone units.

On to `COC1=CC(=O)[C@]2(C)O[C@@]23CC(C)OC13O` (stereo partly drawn) [(+)-EPOXYSERINONE B], for which, in the data set on MDA-MB-435, the IC50 was > 10 µg/mL. Moreover, the Activity in [6] was found to be 50 Zone units; with L1210 [7] it was 250 Zone units; in data set [8], 200 Zone units; in data set [9], 400 Zone units; in the data set on MC-38 [10] it was 400 Zone units.

In the data set with MDA-MB-435, `COC1=CC(=O)C(C)=C(C[C@H](C)OC=O)C1=O` [(+)-FORMYLANSERINONE B] registered an IC50 of 2.9 µg/mL (≈ 12.2 µM). The Activity was found to be 550 Zone units with CCRF-CEM [11]; 400 Zone units in [12]; 250 Zone units in the data set with MC-38 [13]; 350 Zone units in data set [14]; 550 Zone units in the data set on L1210 [15]; 600 Zone units in [16].

On to `COC1=CC(=O)C(C)=C(CC(C)=O)C1=O` [ANSERINONE A], for which the Activity in the data set with L1210 [17] amounted to 300 Zone units; in data set [18], 150 Zone units; in [19], 50 Zone units; in data set [20], 50 Zone units; in the data set on MC-38 [21], 300 Zone units. Besides, the IC50 with MDA-MB-435 was found to be 2.22 µg/mL (≈ 10.7 µM).

Take `COC1=CC(=O)C(C)=C(C[C@H](C)O)C1=O` [ANSERINONE B]: in the data set with MDA-MB-435, the IC50 stood at 3.6 µg/mL (≈ 17.1 µM). Also, the Activity in data set [22] is reported as 400 Zone units; with MC-38 [23] it was 400 Zone units; in data set [24], 650 Zone units; in [25], 400 Zone units; with L1210 [26] it was 700 Zone units; in the data set with CCRF-CEM [27], 650 Zone units.
